# Assay results from ChEMBL document CHEMBL1139851, “Synthesis and SAR of [1,2,4]triazolo[1,5-a]pyrimidines, a class of anticancer agents with a unique mechanism of tubulin inhibition” (J Med Chem, 2007).
# Calls of active or inactive are those of the source. The rule behind the calls is not given here.
# Legend:
# [1] = test system: COLO 205; assay: Cytotoxicity against COLO205 cells; assay type: cell-based; settings: Homo sapiens
# Outline: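 MTS cytotoxicity assay in COLO 205 cells. Trypsinized cells were plated at 1000/well and preincubated about 24 h at 37 °C in 5% CO2. Compounds were added as nine serial 2-fold DMSO dilutions, final top concentration typically 5 µM, and cells were cultured 3 days. Absorbance was normalized to a time-0 plate. IC50 was read from a 10-concentration dose-response curve run in triplicate.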
# [2] = test system: KB; assay: Antiproliferative activity against KB cells expressing MDR1; assay type: functional, cell-based; settings: Homo sapiens
# Outline: (§1)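 KB, KB 8.5 and KB V1 lines differ in P-gp (MDR1) level. Growth-inhibition IC50 was taken from a dose-response curve at 10 concentrations in duplicate.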
# [3] = Antiproliferative activity against KB8.5 cells expressing MDR1; assay type: functional, cell-based; settings: Homo sapiens; outline: as §1
# [4] = Antiproliferative activity against KBV1 cells expressing MDR1; assay type: functional, cell-based; settings: Homo sapiens, KB-V1; outline: as §1
# [5] = test system: KB; assay: Ratio of IC50 for KB8.5 cells to IC50 for KB cells; assay type: functional, Homo sapiens
# Outline: (§2)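 Resistance ratio is IC50 on KB 8.5 or KB V1 cells divided by IC50 on parental KB cells, each from 10-concentration duplicate dose-response curves.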
# [6] = Ratio of IC50 for KBV1 cells to IC50 for KB cells; assay type: functional, Homo sapiens; outline: as §2
# [7] = test system: U-87MG ATCC; assay: Antitumor activity against U87-MG cells xenografted in orally dosed athymic nu/nu mouse; assay type: functional, organism-based; settings: Homo sapiens
# Outline: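 U87-MG flank xenografts (1 × 10⁶ cells, subcutaneous) were grown in female athymic nu/nu mice and staged at 80-120 mg. Compound was given by oral gavage on days 0 and 7 after staging. Controls received Klucel vehicle […], with nine animals per group. Tumor volume was (length × width²)/2, tested by one-sided Student's t-test.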
# [8] = test system: U-87MG ATCC; assay: Antitumor activity against U87-MG cells xenografted in iv dosed athymic nu/nu mouse; assay type: functional, organism-based; settings: Homo sapiens
# Outline: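 Female athymic nu/nu mice received 1 × 10⁶ U87-MG cells subcutaneously in the flank. Once tumors reached 80-120 mg they were randomized into groups of 5-10. Compound was given iv in Klucel or 0.9% saline; controls got vehicle alone. Tumor volume was (length × width²)/2, compared with vehicle by one-sided Student's t-test, p ≤ 0.05.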
# [9] = Metabolic stability in mouse liver microsomes; assay type: ADME, Microsome
# [10] = Metabolic stability in rat liver microsomes; assay type: ADME, Microsome
# [11] = Solubility in water at pH 6.74; assay type: physicochemical
# [12] = Solubility in water at pH 5.48; assay type: physicochemical
# [13] = Volume of distribution in rat; assay type: ADME, organism-based; settings: in vivo, read-out: Vdss
# [14] = Clearance in rat; assay type: ADME, organism-based; settings: in vivo
# [15] = Half life in rat; assay type: ADME, organism-based; settings: in vivo
# [16] = Oral bioavailability in rat; assay type: ADME, organism-based; settings: in vivo
# [17] = test system: A549; assay: Antitumor activity against A549 cells xenografted in athymic nu/nu mouse after iv administration; assay type: functional, organism-based
# Outline: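 Female athymic nu/nu mice were implanted subcutaneously in the flank with 1 × 10⁷ A549 cells. Animals were staged at about 300 (mm³/mg), then randomized into groups of 5-10. Dosing was iv on days 0, 7, 14 and 21, in Klucel or 0.9% saline; controls got vehicle. Tumor volume was (length × width²)/2. Analysis used a one-sided Student's t-test, p ≤ 0.05.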
# [18] = target: T1, Tubulin (Homo sapiens) (UniProt P68371+Q9H4B7+P0DPH7+P68366+Q13509+Q71U36+P04350+Q3ZCM7+P07437+P68363+Q9BQE3+Q6PEY2+Q13885+Q9BVA1+Q9BUF5); assay: Induction of MAP-rich tubulin polymerization at 2.7 uM; assay type: protein-complex assay
# [19] = target: T1, Tubulin (Homo sapiens); assay: Displacement of [3H]vinblastine from tubulin; assay type: protein-complex assay
# [20] = target: T1, Tubulin (Homo sapiens); assay: Displacement of [3H]colchicine from tubulin; assay type: protein-complex assay
# [21] = species on record: Homo sapiens; assay: Displacement of [3H]paclitaxel from microtubules
# [22] = target: T1, Tubulin (Homo sapiens); assay: Induction of tubulin polymerization in absence of GTP; assay type: protein-complex assay
# [23] = test system: HeLa; assay: Induction of apoptosis in HeLa cells assessed as increase in sub-G1 population at 35 nM; assay type: functional, cell-based; settings: Homo sapiens
# [24] = test system: HeLa; assay: Mitotic block in HeLa cells assessed as increase in G2/M peak by flow cytometry at >35 nM; assay type: functional, cell-based; settings: Homo sapiens
# [25] = test system: HeLa; assay: Induction of apoptosis in HeLa cells assessed as effect on sub-G1 population; assay type: functional, cell-based; settings: Homo sapiens
# [26] = test system: HeLa; assay: Induction of apoptosis in HeLa cells assessed as increase in sub-G1 population at 1 uM; assay type: functional, cell-based; settings: Homo sapiens
smiles,measurement,setting,value
C[C@H](Nc1c(-c2c(F)cc(OCCCN(C)C)cc2F)c(Cl)nc2ncnn12)C(F)(F)F.Cl,IC50,[1],56 nM
same,IC50,[2],18.7 nM
same,IC50,[3],33 nM
same,IC50,[4],114 nM
same,Ratio IC50,[5],1.8
same,Ratio IC50,[6],6.1
same,Activity,[7],Active
same,Activity,[8],Active
C[C@H](Nc1c(-c2c(F)cc(F)cc2F)c(Cl)nc2ncnn12)C(F)(F)F,IC50,[1],267 nM
C[C@H](Nc1c(-c2c(F)cc(OCCCN3CCOCC3)cc2F)c(Cl)nc2ncnn12)C(F)(F)F,IC50,[1],51 nM
same,Activity,[7],Active
same,Activity,[8],Active
C[C@H](Nc1c(-c2c(F)ccc(OCCN(C)C)c2F)c(Cl)nc2ncnn12)C(F)(F)F,IC50,[1],1570 nM
CCN(C)CCCOc1cc(F)c(-c2c(Cl)nc3ncnn3c2N[C@@H](C)C(F)(F)F)c(F)c1,IC50,[1],48 nM
CNCCCOc1cc(F)c(-c2c(Cl)nc3ncnn3c2N[C@@H](C)C(F)(F)F)c(F)c1.Cl,IC50,[1],31 nM
same,IC50,[2],23 nM
same,IC50,[3],67 nM
same,IC50,[4],953 nM
same,Ratio IC50,[5],2.9
same,Ratio IC50,[6],41.5
same,half-life,[9],7.22 h
same,half-life,[10],1.47 h
same,solubility,[11],890 µg/mL
same,solubility,[12],7990 µg/mL
same,Vd,[13],14 L/kg
same,clearance,[14],14 mL/min/kg
same,half-life,[15],13 h
same,bioavailability,[16],61%
same,Tumour inhibition,[17],Active
same,Activity,[7],Active
same,Activity,[8],Active
same,Activity,[18],Active
same,Activity,[19],Active
same,Activity,[20],inactive
same,Activity,[21],inactive
same,Activity,[22],Active
same,Activity,[23],Active
same,Activity,[24],Active
C[C@H](Nc1c(-c2c(F)ccc(F)c2F)c(Cl)nc2ncnn12)C(F)(F)F,IC50,[1],183 nM
C[C@H](Nc1c(-c2c(F)cc(OCCCCO)cc2F)c(Cl)nc2ncnn12)C(F)(F)F,IC50,[1],151 nM
same,IC50,[2],42 nM
same,IC50,[3],70 nM
same,IC50,[4],67 nM
same,Ratio IC50,[5],1.6
same,Ratio IC50,[6],1.6
C[C@H](Nc1c(-c2c(F)cc(NCCCN(C)C)cc2F)c(Cl)nc2ncnn12)C(F)(F)F,IC50,[1],719 nM
C[C@H](Nc1c(-c2c(F)cc(OCCCN(C)C)cc2F)c(Br)nc2ncnn12)C(F)(F)F,IC50,[1],96 nM
CC[C@]1(O)C[C@H]2CN(CCc3c([nH]c4ccccc34)[C@@](C(=O)OC)(c3cc4c(cc3OC)N(C=O)[C@H]3[C@@](O)(C(=O)OC)[C@H](OC(C)=O)[C@]5(CC)C=CCN6CC[C@]43[C@@H]65)C2)C1 [VINCRISTINE],IC50,[3],58 nM
same,Ratio IC50,[5],26
same,Activity,[25],inactive
C[C@H](Nc1c(-c2c(F)cc(SCCCN(C)C)cc2F)c(Cl)nc2ncnn12)C(F)(F)F,IC50,[1],192 nM
C[C@@H](Nc1c(-c2c(F)cc(F)cc2F)c(Cl)nc2ncnn12)C(F)(F)F,IC50,[1],705 nM
C[C@H](Nc1c(-c2c(F)cc(OCCCN3CCCC3)cc2F)c(Cl)nc2ncnn12)C(F)(F)F,IC50,[1],44 nM
same,Activity,[7],Active
same,Activity,[8],Active
Fc1cc(F)c(-c2c(Cl)nc3ncnn3c2NCC(F)(F)F)c(F)c1,IC50,[1],372 nM
C[C@H](Nc1c(-c2c(F)cc(OCCCN3CCC3)cc2F)c(Cl)nc2ncnn12)C(F)(F)F,IC50,[1],326 nM
C[C@H](Nc1c(-c2c(F)ccc(OCCCN(C)C)c2F)c(Cl)nc2ncnn12)C(F)(F)F,IC50,[1],785 nM
C[C@H](Nc1c(-c2c(F)cc(F)cc2F)c(Br)nc2ncnn12)C(F)(F)F,IC50,[1],232 nM
C[C@H](Nc1c(-c2c(F)cc(OCCCN3CCCCC3)cc2F)c(Cl)nc2ncnn12)C(F)(F)F,IC50,[1],113 nM
CC(=O)O[C@@]12CO[C@@H]1C[C@H](O)[C@@]1(C)C(=O)[C@H](O)C3=C(C)[C@@H](OC(=O)[C@H](O)[C@@H](NC(=O)OC(C)(C)C)c4ccccc4)C[C@@](O)([C@@H](OC(=O)c4ccccc4)[C@H]21)C3(C)C,Activity,[26],Active
CN(C)CCCOc1cc(F)c(-c2c(Cl)nc3ncnn3c2NCC(F)(F)F)c(F)c1.Cl,IC50,[1],53 nM
same,IC50,[2],18.7 nM
same,IC50,[3],38 nM
same,IC50,[4],263 nM
same,Ratio IC50,[5],2
same,Ratio IC50,[6],14
same,Activity,[7],Active
same,Activity,[8],Active
C[C@H](Nc1c(-c2ccc(F)cc2F)c(Cl)nc2ncnn12)C(F)(F)F,IC50,[1],953 nM
C[C@H](Nc1c(-c2c(F)cc(CCCCN(C)C)cc2F)c(Cl)nc2ncnn12)C(F)(F)F,IC50,[1],665 nM
C[C@H](Nc1c(-c2c(F)cc(OCCN3CCOCC3)cc2F)c(Cl)nc2ncnn12)C(F)(F)F,IC50,[1],245 nM
CCCCOc1cc(F)c(-c2c(Cl)nc3ncnn3c2N[C@@H](C)C(F)(F)F)c(F)c1,IC50,[1],1900 nM
C[C@H](Nc1c(-c2c(F)cc(OCCCN)cc2F)c(Cl)nc2ncnn12)C(F)(F)F,IC50,[1],452 nM
C[C@H](Nc1c(-c2c(F)cc(OCCCCCO)cc2F)c(Cl)nc2ncnn12)C(F)(F)F,IC50,[1],214 nM
C[C@H](Nc1c(-c2c(F)cc(N(C)CCCN(C)C)cc2F)c(Cl)nc2ncnn12)C(F)(F)F,IC50,[1],1670 nM
CCOCCCOc1cc(F)c(-c2c(Cl)nc3ncnn3c2N[C@@H](C)C(F)(F)F)c(F)c1,IC50,[1],269 nM
COc1cc2c(c(OC)c1OC)-c1ccc(OC)c(=O)cc1[C@@H](NC(C)=O)CC2,Activity,[25],inactive
C[C@H](Nc1c(-c2c(F)cc(OCCO)cc2F)c(Cl)nc2ncnn12)C(F)(F)F,IC50,[1],422 nM
C[C@H](Nc1c(-c2c(F)cc(OCCN(C)C)cc2F)c(Cl)nc2ncnn12)C(F)(F)F,IC50,[1],581 nM
C[C@H](Nc1c(-c2c(F)ccc(OCCCCN(C)C)c2F)c(Cl)nc2ncnn12)C(F)(F)F,IC50,[1],433 nM
C[C@H](Nc1c(-c2c(F)cc(OCCCO)cc2F)c(Cl)nc2ncnn12)C(F)(F)F,IC50,[1],67 nM
C[C@H](Nc1c(-c2ccc(OCCCN(C)C)cc2F)c(Cl)nc2ncnn12)C(F)(F)F,IC50,[1],262 nM
C[C@H](Nc1c(-c2c(F)cc(OCCCCN(C)C)cc2F)c(Cl)nc2ncnn12)C(F)(F)F,IC50,[1],276 nM
